As usually defined, the inhibition is the change of the read-out against control, counted positive when it falls. Broadly, the IC50 is the midpoint of a concentration-inhibition curve.

Some results are limits rather than exact numbers.

Series [1] concerns Aurk (Aurora kinase). Briefly: Inhibition of Aurk in mouse L929sA cells transfected with human Fas assessed as reduction in cell growth at 3 uM after 24 hrs in presence of TNF by Hoechst 33342 staining-based microscopic assay relative to control.
Series [2] is described as follows: Inhibition of Aurk mouse L929sA cells transfected with human Fas assessed as reduction in cell growth after 24 hrs in presence of TNF by Hoechst 33342 staining-based microscopic assay. A digest of the protocol: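 L929sAhFAS cells exposed to compound; total cell number is counted after 24 h. IC50 is fitted from a dose–response curve of cell growth.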
The nature of series [3]: Inhibition of Aurk mouse L929sA cells transfected with human Fas assessed as increase in nuclear area after 24 hrs in presence of TNF by Hoechst 33342 staining-based microscopic assay. A digest of the protocol: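 L929sAhFAS cells treated with compound; mean nuclear area is measured and fitted as a sigmoidal dose–response curve.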
The test system of series [4] is Aurk (Aurora kinase). Briefly: Inhibition of Aurk in mouse L929sA cells transfected with human Fas assessed as increase in nuclear area at 3 uM after 24 hrs in presence of TNF by Hoechst 33342 staining-based microscopic assay relative to control. It counts as cell-based.
Series [5] deals with T1, Receptor-interacting serine/threonine-protein kinase 1 (Mus musculus) (UniProt Q60855).
T1 sequence (whole entry): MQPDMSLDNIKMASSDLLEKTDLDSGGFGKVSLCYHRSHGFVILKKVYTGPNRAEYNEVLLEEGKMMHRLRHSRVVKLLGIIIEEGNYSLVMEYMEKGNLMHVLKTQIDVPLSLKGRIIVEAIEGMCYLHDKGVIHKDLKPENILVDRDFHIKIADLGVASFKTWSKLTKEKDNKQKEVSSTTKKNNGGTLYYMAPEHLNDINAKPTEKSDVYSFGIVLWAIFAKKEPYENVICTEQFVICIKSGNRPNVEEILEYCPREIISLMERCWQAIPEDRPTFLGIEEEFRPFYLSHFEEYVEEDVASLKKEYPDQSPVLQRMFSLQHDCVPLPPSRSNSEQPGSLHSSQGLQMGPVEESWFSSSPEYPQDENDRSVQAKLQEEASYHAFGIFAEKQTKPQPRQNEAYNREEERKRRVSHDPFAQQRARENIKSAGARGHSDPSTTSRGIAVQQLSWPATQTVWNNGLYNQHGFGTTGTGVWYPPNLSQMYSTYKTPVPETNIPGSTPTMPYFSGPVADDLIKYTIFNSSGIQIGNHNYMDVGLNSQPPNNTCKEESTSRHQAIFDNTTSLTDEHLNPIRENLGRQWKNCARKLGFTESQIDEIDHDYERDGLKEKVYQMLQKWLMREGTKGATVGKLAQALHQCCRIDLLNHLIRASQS
Briefly: Inhibition of RIPK1 in mouse L929sA cells transfected with human Fas assessed as inhibition in TNF-induced necroptosis at 3 uM pretreated for 0.5 hrs followed by TNF and zVAD.fmk addition measured after 3 hrs by Hoechst 33342/propidium iodide staining-based assay relative to control. The series is classed as cell-based.

Series [6] concerns the target T1, Receptor-interacting serine/threonine-protein kinase 1 (Mus musculus). Briefly: Inhibition of RIPK1 in mouse L929sA cells transfected with human Fas assessed as inhibition in TNF-induced necroptosis at 3 uM pretreated for 24 hrs followed by TNF and zVAD.fmk addition measured after 3 hrs by Hoechst 33342/propidium iodide staining-based assay relative to control. The series is classed as cell-based.

Turning to `Cc1cc(Nc2cc(N3CCCCC3)nc(Nc3ccc(NC(=O)C4CCCCC4)cc3)n2)n[nH]1`, the inhibition at 24 h, 3 µM with Aurk (Aurora kinase) [1] and with Aurk (Aurora kinase) [4] was under 50% each time. For the same molecule, the concentration for half-maximal inhibition (IC50) in series [2] and in series [3] was over 3000 nM throughout. In series [5], the inhibition was under 50%.
Consider `Cc1cc(Nc2nc(Nc3ccc(NC(=O)C4CCCCC4)cc3)nc(N3CCN(C)CC3)n2)n[nH]1`, for which the inhibition in series [6] and in series [5] was under 50% throughout. The inhibition at 24 h, 3 µM in the series on Aurk (Aurora kinase) [1] and in the series with Aurk (Aurora kinase) [4] was under 50% throughout. The IC50 in series [2] and in series [3] was over 3000 nM throughout.
For `Cc1[nH]nc(Nc2cc(N3CCCCC3)nc(Nc3ccc(NC(=O)C4CC4)cc3)n2)c1C`, the inhibition in series [6] and in series [5] was under 50% in each case. Besides, the inhibition at 24 h, 3 µM in the series on Aurk (Aurora kinase) [1] and with Aurk (Aurora kinase) [4] was under 50% in each case. For the same molecule, the IC50 in series [2] and in series [3] was over 3000 nM throughout.
Turning to `Cc1[nH]nc(Nc2nc(Sc3ccc(NC(=O)C4CCCCC4)cc3)nc(N3CCN(C)CC3)n2)c1C`, the inhibition in series [6] and in series [5] was under 50% throughout. The inhibition at 24 h, 3 µM with Aurk (Aurora kinase) [1] and in the series on Aurk (Aurora kinase) [4] was under 50% each time. Moreover, the IC50 in series [2] and in series [3] was over 3000 nM each time.
Consider `Cc1cc(Nc2cc(N3CCOCC3)nc(Sc3ccc(NC(=O)C4CCCCC4)cc3)n2)n[nH]1`, for which the concentration for half-maximal inhibition (IC50) in series [2] is 214 nM; in series [3], under 600 nM.
The like results for `Cc1cc(Nc2cc(N3CCCCC3)nc(Sc3ccc(NC(=O)C4CC4)cc3)n2)n[nH]1` were, in that order, 1320 nM and 1000 nM.
As for `Cc1[nH]nc(Nc2nc(Sc3ccc(NC(=O)C4CC4)cc3)nc(N3CCOCC3)n2)c1C`, the inhibition in series [6] and in series [5] was under 50% each time. Further, the inhibition at 24 h, 3 µM with Aurk (Aurora kinase) [1] and in the series on Aurk (Aurora kinase) [4] was under 50% each time. Also, the IC50 in series [2] and in series [3] was over 3000 nM each time.
`Cc1[nH]nc(Nc2cc(N3CCN(C)CC3)nc(Nc3ccc(NC(=O)C4CCCCC4)cc3)n2)c1C`: the inhibition in series [6] and in series [5] was under 50% throughout. Also, the inhibition at 24 h, 3 µM in the series on Aurk (Aurora kinase) [1] and with Aurk (Aurora kinase) [4] was under 50% each time. In addition, the half-maximal inhibitory concentration (IC50) in series [2] and in series [3] was over 3000 nM each time.
In the case of `Cc1[nH]nc(Nc2nc(Nc3ccc(NC(=O)C4CCCCC4)cc3)nc(N3CCCCC3)n2)c1C`, the inhibition in series [6] and in series [5] was under 50% each time. The inhibition at 24 h, 3 µM in the series on Aurk (Aurora kinase) [1] and in the series with Aurk (Aurora kinase) [4] was under 50% each time. Also, the IC50 in series [2] and in series [3] was over 3000 nM each time.
As for `Cc1cc(Nc2nc(Nc3ccc(NC(=O)C4CCCCC4)cc3)nc(N3CCCCC3)n2)n[nH]1`, the inhibition in series [6] and in series [5] was under 50% throughout. Further, the inhibition at 24 h, 3 µM in the series with Aurk (Aurora kinase) [1] and in the series on Aurk (Aurora kinase) [4] was under 50% throughout. Further, the IC50 in series [2] and in series [3] was over 3000 nM in each case.
For `Cc1[nH]nc(Nc2nc(Nc3ccc(NC(=O)C4CCCCC4)cc3)nc(N3CCOCC3)n2)c1C`, the inhibition in series [6] and in series [5] was under 50% throughout. Moreover, the inhibition at 24 h, 3 µM in the series on Aurk (Aurora kinase) [1] and with Aurk (Aurora kinase) [4] was under 50% in each case. Moreover, the half-maximal inhibitory concentration (IC50) in series [2] and in series [3] was over 3000 nM each time.
With `Cc1[nH]nc(Nc2nc(Nc3ccc(NC(=O)C4CCCCC4)cc3)nc(N3CCN(C)CC3)n2)c1C`, the inhibition in series [6] and in series [5] was under 50% each time. Moreover, the inhibition at 24 h, 3 µM with Aurk (Aurora kinase) [1] and in the series with Aurk (Aurora kinase) [4] was under 50% throughout. The half-maximal inhibitory concentration (IC50) in series [2] and in series [3] was over 3000 nM each time.
For the molecule `Cc1cc(Nc2nc(Nc3ccc(NC(=O)C4CCCCC4)cc3)nc(N3CCOCC3)n2)n[nH]1`, the inhibition in series [6] and in series [5] was under 50% each time. Further, the half-maximal inhibitory concentration (IC50) is 2300 nM in series [2] and over 3000 nM in series [3]. The inhibition at 24 h, 3 µM with Aurk (Aurora kinase) [4] was under 50%.
Turning to `Cc1cc(Nc2nc(Nc3ccc(NC(=O)C4CC4)cc3)nc(N3CCOCC3)n2)n[nH]1`, the inhibition at 24 h, 3 µM with Aurk (Aurora kinase) [1] and with Aurk (Aurora kinase) [4] was under 50% throughout. For the same molecule, the concentration for half-maximal inhibition (IC50) in series [2] and in series [3] was over 3000 nM throughout.
In the case of `Cc1[nH]nc(Nc2nc(Sc3ccc(NC(=O)C4CCCCC4)cc3)nc(N3CCCCC3)n2)c1C`, the inhibition in series [6] and in series [5] was under 50% each time. For the same molecule, the inhibition at 24 h, 3 µM in the series with Aurk (Aurora kinase) [1] and in the series on Aurk (Aurora kinase) [4] was under 50% in each case. Further, the IC50 in series [2] and in series [3] was over 3000 nM in each case.
As to `Cc1cc(Nc2cc(N3CCCCC3)nc(Sc3ccc(NC(=O)C4CCCCC4)cc3)n2)n[nH]1`, the concentration for half-maximal inhibition (IC50) in series [2] was 813 nM; in series [3] it was over 3000 nM. Also, in the series with Aurk (Aurora kinase) [4], the inhibition at 24 h, 3 µM was under 50%.
In the case of `Cc1cc(Nc2nc(Sc3ccc(NC(=O)C4CC4)cc3)nc(N3CCOCC3)n2)n[nH]1`, the inhibition at 24 h, 3 µM with Aurk (Aurora kinase) [1] and in the series with Aurk (Aurora kinase) [4] was under 50% each time. The IC50 in series [2] and in series [3] was over 3000 nM each time.
In the case of `Cc1cc(Nc2nc(Sc3ccc(NC(=O)C4CCCCC4)cc3)nc(N3CCOCC3)n2)n[nH]1`, the 50% inhibitory concentration (IC50) in series [2] is 2170 nM; in series [3], over 3000 nM. In the series with Aurk (Aurora kinase) [4], the inhibition at 24 h, 3 µM is under 50%. In addition, the inhibition in series [5] is under 50%.
In the case of `Cc1[nH]nc(Nc2nc(Nc3ccc(NC(=O)C4CC4)cc3)nc(N3CCOCC3)n2)c1C`, the inhibition in series [6] and in series [5] was under 50% in each case. The inhibition at 24 h, 3 µM in the series with Aurk (Aurora kinase) [1] and in the series with Aurk (Aurora kinase) [4] was under 50% throughout. Moreover, the 50% inhibitory concentration (IC50) in series [2] and in series [3] was over 3000 nM each time.
On to `Cc1[nH]nc(Nc2nc(Sc3ccc(NC(=O)C4CC4)cc3)nc(N3CCN(C)CC3)n2)c1C`, for which the inhibition in series [6] and in series [5] was under 50% each time. In addition, the inhibition at 24 h, 3 µM in the series on Aurk (Aurora kinase) [1] and in the series with Aurk (Aurora kinase) [4] was under 50% each time. Besides, the IC50 in series [2] and in series [3] was over 3000 nM throughout.
In the case of `Cc1[nH]nc(Nc2cc(N3CCN(C)CC3)nc(Nc3ccc(NC(=O)C4CC4)cc3)n2)c1C`, the inhibition in series [6] and in series [5] was under 50% throughout. The inhibition at 24 h, 3 µM in the series on Aurk (Aurora kinase) [1] and in the series on Aurk (Aurora kinase) [4] was under 50% in each case. For the same molecule, the 50% inhibitory concentration (IC50) in series [2] and in series [3] was over 3000 nM throughout.
For `Cc1cc(Nc2cc(N3CCOCC3)nc(Nc3ccc(NC(=O)C4CCCCC4)cc3)n2)n[nH]1`, the IC50 is 2250 nM in series [2] and over 3000 nM in series [3]. In addition, the inhibition at 24 h, 3 µM with Aurk (Aurora kinase) [4] was under 50%.
In the case of `Cc1cc(Nc2cc(N3CCN(C)CC3)nc(Sc3ccc(NC(=O)C4CCCCC4)cc3)n2)n[nH]1`, the inhibition in series [6] and in series [5] was under 50% each time. The figures for the IC50 in series [2] and in series [3] were under 600 nM and over 3000 nM, respectively. Moreover, the inhibition at 24 h, 3 µM with Aurk (Aurora kinase) [4] was under 50%.
`Cc1[nH]nc(Nc2cc(N3CCCCC3)nc(Sc3ccc(NC(=O)C4CCCCC4)cc3)n2)c1C`: the inhibition in series [6] and in series [5] was under 50% each time. For the same molecule, the inhibition at 24 h, 3 µM in the series on Aurk (Aurora kinase) [1] and in the series on Aurk (Aurora kinase) [4] was under 50% each time. Further, the concentration for half-maximal inhibition (IC50) in series [2] and in series [3] was over 3000 nM each time.
Take `Cc1[nH]nc(Nc2nc(Nc3ccc(NC(=O)C4CC4)cc3)nc(N3CCN(C)CC3)n2)c1C`: the inhibition in series [6] and in series [5] was under 50% throughout. The inhibition at 24 h, 3 µM in the series with Aurk (Aurora kinase) [1] and in the series with Aurk (Aurora kinase) [4] was under 50% in each case. Further, the IC50 in series [2] and in series [3] was over 3000 nM each time.
With `Cc1cc(Nc2nc(Sc3ccc(NC(=O)C4CC4)cc3)nc(N3CCN(C)CC3)n2)n[nH]1`, the IC50 worked out at 440 nM in series [2] and 800 nM in series [3]. For the same molecule, the inhibition in series [5] was under 50%.
Regarding `Cc1cc(Nc2cc(N3CCN(C)CC3)nc(Nc3ccc(NC(=O)C4CCCCC4)cc3)n2)n[nH]1`, the inhibition at 24 h, 3 µM with Aurk (Aurora kinase) [1] and in the series with Aurk (Aurora kinase) [4] was under 50% each time. Also, the IC50 in series [2] and in series [3] was over 3000 nM throughout.
As for `Cc1cc(Nc2cc(N3CCOCC3)nc(Sc3ccc(NC(=O)C4CC4)cc3)n2)n[nH]1`, the concentration for half-maximal inhibition (IC50) worked out at 1000 nM in series [2] and 1040 nM in series [3].

For the origin of these results see ChEMBL document CHEMBL4043285 (J Med Chem, 2018).
